Assay results reported in ChEMBL document CHEMBL1142703, “Novel ligands for the chemokine receptor-3 (CCR3): a receptor-modeling study based on 5D-QSAR” (J Med Chem, 2005).

target: T1, C-C chemokine receptor type 3 (Homo sapiens, UniProt P51677); experiment: Inhibition of [125I]eotaxin-1 binding to human chemokine receptor (hCCR3-C1)
T1 sequence (P51677 whole entry): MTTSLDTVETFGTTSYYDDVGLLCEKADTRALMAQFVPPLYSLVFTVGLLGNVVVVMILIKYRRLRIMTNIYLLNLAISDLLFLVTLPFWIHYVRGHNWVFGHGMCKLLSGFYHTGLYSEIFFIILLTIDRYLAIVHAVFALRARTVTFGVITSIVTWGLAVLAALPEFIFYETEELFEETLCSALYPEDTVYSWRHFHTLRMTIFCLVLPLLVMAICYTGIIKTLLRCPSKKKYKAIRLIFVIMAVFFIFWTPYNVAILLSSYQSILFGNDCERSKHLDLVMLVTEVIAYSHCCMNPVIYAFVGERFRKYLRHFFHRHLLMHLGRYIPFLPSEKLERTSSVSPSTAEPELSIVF
Outline: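 K562 leukemia myelogenic blast cells transfected with human CCR3 (hCCR3-C1). Binding of the radioligand 125I-eotaxin-1 was measured in a scintillation proximity format. Controls: specific binding with no displacer added, and nonspecific binding with unlabeled eotaxin or test compound added. Bound radioactivity was counted by scintillation. Ki was obtained by iterative fitting of the data to a law-of-mass-action model.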

SMILES | Ki [nM]
CN1CCN(C(CNC(=O)Nc2cc(Cl)cc(Cl)c2)c2ccc(C(F)(F)F)cc2)CC1 (stereo not given) | 5180
CN1CCN(C(CNC(=O)Nc2ccc(F)cc2)c2ccc(N(C)C)cc2)CC1 (stereo not given) | 7750
CN1CCN(C(CNC(=O)Nc2cc(Cl)cc(Cl)c2)c2ccc(N(C)C)cc2)CC1 (stereo not given) | 3810
COc1ccccc1C(CNC(=O)Nc1ccc(F)cc1)N1CCN(C2CCCCC2)CC1 (stereo not given) | 5380
COc1ccc(C(CNC(=O)Nc2ccc(F)cc2)N2CCN(C3CCCCC3)CC2)cc1 (stereo not given) | 1030
O=C(Cc1cc(Cl)cc(Cl)c1)NCC(c1ccccc1)N1CCN(C2CCCCC2)CC1 (stereo not given) | 62500
Cc1ccc(NC(=O)NCC(c2ccccc2)N2CCN(c3ccccc3)CC2)cc1 (stereo not given) | 8020
COc1ccc(NC(=O)NCC(c2ccc(C(F)(F)F)cc2)N2CCN(c3ccccc3)CC2)cc1 (stereo not given) | 14800
COc1ccccc1NC(=O)NCC(c1ccc(C(F)(F)F)cc1)N1CCN(C)CC1 (stereo not given) | 3350
FC(F)(F)c1ccc(C(CNCCc2cc(Cl)cc(Cl)c2)N2CCN(C3CCCCC3)CC2)cc1 (stereo not given) | 129
O=C(NCC(c1ccccc1)N1CCN(c2ccccc2)CC1)Nc1ccc(F)cc1 (stereo not given) | 5550
CN(C)c1ccc(CCNCC(c2ccccc2)N2CCN(c3ccccc3)CC2)cc1 (stereo not given) | 1770
Cc1ccc(NC(=O)NCC(c2ccc(C(F)(F)F)cc2)N2CCN(C)CC2)cc1 (stereo not given) | 10700
COc1ccc(C(CNCCc2ccc(C)cc2)N2CCN(C3CCCCC3)CC2)cc1 (stereo not given) | 914
COc1ccc(NC(=O)NCC(c2ccc(C(F)(F)F)cc2)N2CCN(C3CCCCC3)CC2)cc1 (stereo not given) | 1710
COc1ccc(C(CNC(=O)Cc2ccccc2)N2CCN(c3ccccc3)CC2)cc1 (stereo not given) | 40200
COc1ccc(NC(=O)NCC(c2ccc(C(C)(C)C)cc2)N2CCN(C3CCCCC3)CC2)cc1 (stereo not given) | 1980
COc1ccccc1CCNCC(c1ccc(C(F)(F)F)cc1)N1CCN(C2CCCCC2)CC1 (stereo not given) | 118
COc1ccc(NC(=O)NCC(c2ccccc2OC)N2CCN(C3CCCCC3)CC2)cc1 (stereo not given) | 10500
O=C(NCC(c1ccccc1)N1CCN(C2CCCCC2)CC1)Nc1cc(Cl)cc(Cl)c1 (stereo not given) | 1250
CC(C)(C)c1ccc(CCNCC(c2ccc(C(C)(C)C)cc2)N2CCN(C3CCCCC3)CC2)cc1 (stereo not given) | 349
CN(C)c1ccc(CCNCC(c2ccc(C(F)(F)F)cc2)N2CCN(C3CCCCC3)CC2)cc1 (stereo not given) | 1080
CN(C)c1ccc(C(CNCCc2ccc(C(F)(F)F)cc2)N2CCN(c3ccccc3)CC2)cc1 (stereo not given) | 1670
O=C(NCC(c1ccccc1)N1CCN(C2CCCCC2)CC1)Nc1ccc(F)cc1 (stereo not given) | 6360
FC(F)(F)c1ccc(CCNCC(c2ccccc2)N2CCN(C3CCCCC3)CC2)cc1 (stereo not given) | 1310
Cc1ccc(CC(=O)NCC(c2ccccc2)N2CCN(c3ccccc3)CC2)cc1 (stereo not given) | 26900

SMILES | Ki [nM]
Cc1ccc(NC(=O)NCC(c2ccccc2)N2CCN(C3CCCCC3)CC2)cc1 (stereo not given) | 5390
FC(F)(F)c1ccc(C(CNCCc2ccccc2)N2CCN(C3CCCCC3)CC2)cc1 (stereo not given) | 484
O=C(NCC(c1ccccc1)N1CCN(C2CCCCC2)CC1)Nc1ccc(C(F)(F)F)cc1 (stereo not given) | 1460
COc1ccccc1CC(=O)NCC(c1ccccc1OC)N1CCN(c2ccccc2)CC1 (stereo not given) | 6000
CC(C)(C)c1ccc(C(CNC(=O)Cc2ccc(C(F)(F)F)cc2)N2CCN(C3CCCCC3)CC2)cc1 (stereo not given) | 10300
CN1CCN(C(CNCCc2ccccc2)c2ccccc2)CC1 (stereo not given) | 21800
COc1ccc(C(CNCCc2ccc(F)cc2)N2CCN(C)CC2)cc1 (stereo not given) | 11700
CN(C)c1ccc(NC(=O)NCC(c2ccc(C(C)(C)C)cc2)N2CCN(C3CCCCC3)CC2)cc1 (stereo not given) | 1720
CC(C)(C)c1ccc(C(CNC(=O)Cc2ccccc2)N2CCN(c3ccccc3)CC2)cc1 (stereo not given) | 11200
COc1ccccc1CCNCC(c1ccc(C(C)(C)C)cc1)N1CCN(C2CCCCC2)CC1 (stereo not given) | 216
CN1CCN(C(CNCCc2ccc(C(F)(F)F)cc2)c2ccccc2)CC1 (stereo not given) | 8970
COc1ccc(NC(=O)NCC(c2ccccc2)N2CCN(C3CCCCC3)CC2)cc1 (stereo not given) | 9830
COc1ccc(C(CNCCc2cc(Cl)cc(Cl)c2)N2CCN(C3CCCCC3)CC2)cc1 (stereo not given) | 62
COc1ccccc1CCNCC(c1ccccc1OC)N1CCN(c2ccccc2)CC1 (stereo not given) | 1580
COc1ccccc1C(CNCCc1cc(Cl)cc(Cl)c1)N1CCN(C2CCCCC2)CC1 (stereo not given) | 344
CN1CCN(C(CNCCc2ccccc2)c2ccc(C(F)(F)F)cc2)CC1 (stereo not given) | 4730
Clc1cc(Cl)cc(CCNCC(c2ccccc2)N2CCN(C3CCCCC3)CC2)c1 (stereo not given) | 80
CC(C)(C)c1ccc(NC(=O)NCC(c2ccc(C(C)(C)C)cc2)N2CCN(C3CCCCC3)CC2)cc1 (stereo not given) | 2050
COc1ccc(C(CNC(=O)Nc2ccc(C(F)(F)F)cc2)N2CCN(C3CCCCC3)CC2)cc1 (stereo not given) | 1530
COc1ccccc1C(CNC(=O)Nc1ccc(C)cc1)N1CCN(c2ccccc2)CC1 (stereo not given) | 3540
CN(C)c1ccc(C(CNC(=O)Cc2ccc(C(F)(F)F)cc2)N2CCN(c3ccccc3)CC2)cc1 (stereo not given) | 34900
COc1ccccc1CC(=O)NCC(c1ccc(C(C)(C)C)cc1)N1CCN(c2ccccc2)CC1 (stereo not given) | 8850
FC(F)(F)c1ccc(CCNCC(c2ccc(C(F)(F)F)cc2)N2CCN(C3CCCCC3)CC2)cc1 (stereo not given) | 782
COc1ccccc1NC(=O)NCC(c1ccc(C(F)(F)F)cc1)N1CCN(C2CCCCC2)CC1 (stereo not given) | 3650
COc1ccc(C(CNC(=O)Nc2ccc(C)cc2)N2CCN(C3CCCCC3)CC2)cc1 (stereo not given) | 2250

The remaining molecules from weak to strong by Ki, led by results:

Ki [nM] | SMILES
1310 | O=C(NCC(c1ccc(C(F)(F)F)cc1)N1CCN(C2CCCCC2)CC1)Nc1ccc(C(F)(F)F)cc1 (stereo not given)
1200 | Fc1ccc(CCNCC(c2ccc(C(F)(F)F)cc2)N2CCN(c3ccccc3)CC2)cc1 (stereo not given)
1130 | CC(C)(C)c1ccc(C(CNC(=O)Nc2ccccc2)N2CCN(C3CCCCC3)CC2)cc1 (stereo not given)
1120 | CC(C)(C)c1ccc(C(CNC(=O)Nc2ccc(F)cc2)N2CCN(C3CCCCC3)CC2)cc1 (stereo not given)
1110 | O=C(NCC(c1ccc(C(F)(F)F)cc1)N1CCN(C2CCCCC2)CC1)Nc1ccc(F)cc1 (stereo not given)
1070 | Cc1ccc(NC(=O)NCC(c2ccc(C(F)(F)F)cc2)N2CCN(C3CCCCC3)CC2)cc1 (stereo not given)
1040 | COc1ccc(C(CNCCc2ccccc2)N2CCN(C3CCCCC3)CC2)cc1 (stereo not given)
987 | CN(C)c1ccc(C(CNC(=O)Nc2cc(Cl)cc(Cl)c2)N2CCN(C3CCCCC3)CC2)cc1 (stereo not given)
972 | CC(C)(C)c1ccc(C(CNC(=O)Nc2ccc(C(F)(F)F)cc2)N2CCN(C3CCCCC3)CC2)cc1 (stereo not given)
932 | O=C(NCC(c1ccc(C(F)(F)F)cc1)N1CCN(C2CCCCC2)CC1)Nc1cc(Cl)cc(Cl)c1 (stereo not given)
929 | COc1ccc(C(CNCCc2ccc(C(F)(F)F)cc2)N2CCN(C3CCCCC3)CC2)cc1 (stereo not given)
910 | COc1ccc(C(CNC(=O)Nc2ccc(C(C)(C)C)cc2)N2CCN(C3CCCCC3)CC2)cc1 (stereo not given)
897 | COc1ccccc1C(CNC(=O)Nc1cc(Cl)cc(Cl)c1)N1CCN(C2CCCCC2)CC1 (stereo not given)
895 | Fc1ccc(CCNCC(c2ccc(C(F)(F)F)cc2)N2CCN(C3CCCCC3)CC2)cc1 (stereo not given)
832 | CC(C)(C)c1ccc(CCNCC(c2ccc(C(F)(F)F)cc2)N2CCN(C3CCCCC3)CC2)cc1 (stereo not given)
830 | COc1ccc(C(CNC(=O)Nc2cc(Cl)cc(Cl)c2)N2CCN(C3CCCCC3)CC2)cc1 (stereo not given)
768 | COc1ccc(CCNCC(c2ccc(C(C)(C)C)cc2)N2CCN(c3ccccc3)CC2)cc1 (stereo not given)
629 | COc1ccc(C(CNCCc2ccc(C(C)(C)C)cc2)N2CCN(C3CCCCC3)CC2)cc1 (stereo not given)
605 | CN(C)c1ccc(CCNCC(c2ccc(C(F)(F)F)cc2)N2CCN(c3ccccc3)CC2)cc1 (stereo not given)
597 | COc1ccc(C(CNCCc2ccc(C)cc2)N2CCN(c3ccccc3)CC2)cc1 (stereo not given)

Ki [nM] | SMILES
545 | Cc1ccc(CCNCC(c2ccc(C(F)(F)F)cc2)N2CCN(C3CCCCC3)CC2)cc1 (stereo not given)
517 | Cc1cc(C)cc(CCNCC(c2ccc(-c3ccccc3)cc2)N2CCN(C3CCCCC3)CC2)c1 (stereo not given)
488 | COc1ccccc1CCNCC(c1ccc(C(C)(C)C)cc1)N1CCN(c2ccccc2)CC1 (stereo not given)
479 | O=C(NCC(c1ccc(C(F)(F)F)cc1)N1CCN(C2CCCCC2)CC1)Nc1ccccc1 (stereo not given)
477 | COc1ccc(CCNCC(c2ccc(C(F)(F)F)cc2)N2CCN(C3CCCCC3)CC2)cc1 (stereo not given)
435 | Cc1ccc(CCNCC(c2ccc(N(C)C)cc2)N2CCN(c3ccccc3)CC2)cc1 (stereo not given)
429 | CC(C)CC(CNC(=O)Nc1ccc(Cl)cc1)N1CCN(C2CCCCC2)CC1 (stereo not given)
393 | COc1ccc(CCNCC(c2ccc(C(F)(F)F)cc2)N2CCN(c3ccccc3)CC2)cc1 (stereo not given)
350 | CC(C)(C)c1ccc(C(CNCCc2ccccc2)N2CCN(C3CCCCC3)CC2)cc1 (stereo not given)
346 | COc1ccc(CCNCC(c2ccc(C(C)(C)C)cc2)N2CCN(C3CCCCC3)CC2)cc1 (stereo not given)
326 | Cc1cc(C)cc(NC(=O)NCC(c2ccc(-c3ccccc3)cc2)N2CCN(C3CCCCC3)CC2)c1 (stereo not given)
316 | Cc1ccc(NC(=O)NCC(c2ccc(-c3ccccc3)cc2)N2CCN(C3CCCCC3)CC2)cc1 (stereo not given)
313 | Cc1cc(C)cc(NC(=O)NCC(CC(C)C)N2CCN(c3ccc(Cl)c(Cl)c3)CC2)c1 (stereo not given)
312 | CN(C)c1ccc(CCNCC(c2ccc(C(C)(C)C)cc2)N2CCN(C3CCCCC3)CC2)cc1 (stereo not given)
296 | CC(C)CC(CNC(=O)Nc1cc(Cl)cc(Cl)c1)N1CCN(C2CCCCC2)CC1 (stereo not given)
231 | CC(C)(C)c1ccc(C(CNCCc2ccc(C(F)(F)F)cc2)N2CCN(C3CCCCC3)CC2)cc1 (stereo not given)
224 | CC(C)(C)c1ccc(C(CNCCc2cc(Cl)cc(Cl)c2)N2CCN(C3CCCCC3)CC2)cc1 (stereo not given)
179 | Cc1ccc(NC(=O)NCC(CC(C)C)N2CCN(c3ccc(Cl)c(Cl)c3)CC2)cc1 (stereo not given)
50 | COc1ccc(C(CNCCc2cc(C)cc(C)c2)N2CCN(C3CCCCC3)CC2)cc1 (stereo not given)
